Holding throughout (assay type): functional, cell-based
One test concerns DU-145. As to the kind of experiment: Cytotoxicity against human DU145 cells after 3 days by SRB assay. The conditions noted are these: DU-145, 72 h. The method in brief:
(§1)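 Freshly trypsinized cells seeded at 1500–7500 per well, compound added from DMSO-diluted stock. After 3 days attached cells were fixed with cold 50% TCA, stained with 0.4% SRB, bound dye solubilized and read at 562 nm.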
Background: In SRB staining, fixed cells bind dye roughly in proportion to their protein.

In test [1] the test system is KB. Description: Cytotoxicity against human KB cells after 3 days by SRB assay. The following applies: 72 h. The method in brief:
as §1

A further test relates to A549. As to the kind of experiment: Cytotoxicity against human A549 cells after 3 days by SRB assay. The conditions noted are these: A549, 72 h. The method in brief:
as §1

Test [2] deals with KB. As to the kind of experiment: Cytotoxicity against human vincristine-resistant KB cells overexpressing p-glycoprotein after 3 days by SRB assay. The conditions noted are these: 72 h. The method in brief: as §1

Data on ten compounds can be found in ChEMBL document CHEMBL1157087, “Cytotoxic polyisoprenyl benzophenonoids from Garcinia subelliptica” (J Nat Prod, 2010).

In brackets after ≈: the same amount, converted by molar mass.

On to `C=C(C)[C@@H]1C[C@]23C[C@H](CC=C(C)C)C(C)(C)[C@](CC=C(C)C)(C(=O)C(C(=O)c4ccc(O)c(O)c4)=C2O[C@H]1C=C(C)C)C3=O` [GARCINIALIPTONE B], for which the IC50 (commonly the point on the concentration scale where inhibition reaches its midpoint) with DU-145 was 7.3 µg/mL (≈ 12.2 µM); in the test on KB [1] it was 5.7 µg/mL (≈ 9.49 µM); in the test with A549, 6.7 µg/mL (≈ 11.2 µM); in the test with KB [2], 6.6 µg/mL (≈ 11 µM).
The matching figures for `CC(C)=CCC1=C2O[C@H](C(C)(C)O)C[C@@]23C[C@H](CC=C(C)C)C(C)(C)[C@@](C(=O)C(C)C)(C1=O)C3=O`: greater than 5 µg/mL, greater than 5 µg/mL, greater than 5 µg/mL and greater than 5 µg/mL.
Taken in the same sequence, the figures for `C=C(C)CC[C@@H]1C[C@]23C[C@H](CC=C(C)C)C(C)(C)[C@](CC=C(C)C)(C(=O)C(C(=O)c4ccc(O)c(O)c4)=C2OC1(C)C)C3=O` [CYCLOXANTHOCHYMOL] were 3.7 µg/mL (≈ 6.14 µM), 5 µg/mL (≈ 8.29 µM), 4.5 µg/mL (≈ 7.47 µM) and 4.9 µg/mL (≈ 8.13 µM).
The matching figures for `C=C(C)CC[C@H]1C[C@@]23C[C@@H](CC=C(C)C)C(C)(C)[C@@](CC=C(C)C)(C(=O)C(C(=O)c4ccc(O)c(O)c4)=C2OC1(C)C)C3=O`: 4.7 µg/mL (≈ 7.8 µM), 4.9 µg/mL (≈ 8.13 µM), 4.5 µg/mL (≈ 7.47 µM) and 5.2 µg/mL (≈ 8.63 µM).
As for `C=C(C)CCC(C[C@@]12C[C@H]3[C@@H](C=C(C)C)[C@@](C(=O)c4ccc(O)c(O)c4)(C1=O)C(=O)[C@@](CC=C(C)C)(C2=O)C3(C)C)C(=C)C` (some centres undefined), the 50% inhibitory concentration (IC50) came out at 4.1 µg/mL (≈ 6.82 µM) with DU-145, 5.7 µg/mL (≈ 9.49 µM) in the test with KB [1], 4.2 µg/mL (≈ 6.99 µM) in the test on A549 and 5.6 µg/mL (≈ 9.32 µM) in the test with KB [2].
For the compound `CC(=O)O[C@H]1C(=O)[C@@]2(C)[C@H]([C@H](OC(=O)c3ccccc3)[C@]3(O)C[C@H](OC(=O)[C@H](O)[C@@H](NC(=O)c4ccccc4)c4ccccc4)C(C)=C1C3(C)C)[C@]1(OC(C)=O)CO[C@@H]1C[C@@H]2O` [PACLITAXEL], the IC50 was 0.002 µg/mL (≈ 0.00234 µM) with DU-145, 0.002 µg/mL (≈ 0.00234 µM) with KB [1] and greater than 0.085 µg/mL in the test with KB [2].
Turning to `CC(C)=CC[C@@H]1C[C@]23C[C@H](CC=C(C)C)C(C)(C)[C@](CC=C(C)C)(C(=O)C(C(=O)c4ccc(O)c(O)c4)=C2OC1(C)C)C3=O` [ISOXANTHOCHYMOL], the IC50 in the test with DU-145 stood at 4.2 µg/mL (≈ 6.97 µM); in the test with KB [1], 4.5 µg/mL (≈ 7.47 µM); in the test with A549, 4.4 µg/mL (≈ 7.3 µM); with KB [2], 5.2 µg/mL (≈ 8.63 µM).
The matching figures for `C=C(C)CC[C@H](C[C@@H]1C[C@@]2(CC=C(C)C)C(=O)C3=C(O[C@H](C(C)(C)O)C3)[C@](C(=O)c3ccc(O)c(O)c3)(C2=O)C1(C)C)C(=C)C` [GARCINIALIPTONE C]: 4.3 µg/mL (≈ 6.95 µM), 3.4 µg/mL (≈ 5.49 µM), 4.3 µg/mL (≈ 6.95 µM) and 4.9 µg/mL (≈ 7.92 µM).
The matching figures for `C=C(C)CCC(C[C@]12C[C@@H]3[C@H](C=C(C)C)[C@](C(=O)c4ccc(O)c(O)c4)(C1=O)C(=O)[C@](CC=C(C)C)(C2=O)C3(C)C)C(=C)C` (some centres undefined): 4.2 µg/mL (≈ 6.99 µM), 4.4 µg/mL (≈ 7.32 µM), 4.2 µg/mL (≈ 6.99 µM) and 5.3 µg/mL (≈ 8.82 µM).
In the case of `C=C(C)CC[C@H](C[C@@H]1C[C@]2(CC=C(C)C)C(=O)[C@@](C(=O)c3ccc(O)c(O)c3)(C(=O)C(CC=C(C)C)=C2O)C1(C)C)C(=C)C` [GARCINIALIPTONE D], the IC50 came to 3.3 µg/mL (≈ 5.47 µM) in the test with DU-145, 3.9 µg/mL (≈ 6.47 µM) in the test on KB [1], 4.4 µg/mL (≈ 7.3 µM) in the test on A549 and 4.6 µg/mL (≈ 7.63 µM) in the test on KB [2].
